Laboratory results reported in ChEMBL document CHEMBL1123799, “Cardiotonic agents. 1. Novel 8-aryl-substituted imidazo[1,2-a]- and -[1,5-a]pyridines and imidazo[1,5-a]pyridinones as potential positive inotropic agents” (J Med Chem, 1987).

Columns and labels:
[1] = Ability to inhibit canine cardiac cAMP phosphodiesterase III
Summary of the method: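 Crude enzyme from dog cardiac muscle homogenate, taken by differential centrifugation between 700g and 165000g. Assay at 37 °C with 10^-6 M cAMP plus [3H]cAMP (10^5 cpm/mL), 40 mM Tris pH 8.0, 10 mM MgCl2, 2.5 mM mercaptoethanol, 0.05 mg/mL BSA and 0.1 mg/mL enzyme. AMP and cAMP separated by PEI-cellulose ion-exchange TLC and counted by scintillation. Triplicate, up to 100 μM.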

Canis familiaris [2] = organism: Canis familiaris; assay: Electrophysiological activity as concentration causing 20 % increase in the functional refractory period of canine ventricular muscle.; set-up: species or system Canis lupus familiaris, Muscle tissue
Summary of the method: (§1)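 Right-ventricle papillary muscle strips (5-6 mm × 1-2 mm) in a 3.5-mL bath, superfused with oxygenated saline at 36 ± 0.5 °C. Diastolic threshold set with 2 ms bipolar stimuli at 4000 ms cycle length. Paced at 4× threshold for 60 min. FRP found at 1000 ms cycle length with a premature S2 after every tenth S1 at shortening intervals. Various concentrations superfused, one compound per strip.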

Felis catus = organism: Felis catus; assay: Inotropic activity as dose required to cause 20% positive or negative change in contractile force of papillary muscle from cat; type: functional, Muscle tissue
Summary of the method: (§2)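 Papillary muscle (<1 mm diameter, ≥3 mm long) held isometric at 35 °C in bicarbonate saline (pH 7.3-7.5, 95% O2/5% CO2). Muscles under 500 mg/mm² force discarded. Compounds in water added to the bath at 1:1000, with a 15-min wash between doses. Norepinephrine 10 μM added last as internal standard. Force normalized to cross-sectional area (weight/length). Mean of ≥3 determinations.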

Mustela putorius furo [3] = organism: Mustela putorius furo; assay: Inotropic activity as dose required to cause 20% positive or negative change in contractile force of papillary muscle from ferret; type: functional, Muscle tissue; summary of the method: as §2
Mustela putorius furo [4] = organism: Mustela putorius furo; assay: Inotropic activity as dose required to cause 20% positive or negative change in contractile force of papillary muscle from ferret
Canis familiaris [5] = organism: Canis familiaris; assay: Electrophysiological activity as concentration of the drug causing 20 % increase in the functional refractory period of canine ventricular muscle.; set-up: species or system Canis lupus familiaris, Muscle tissue; summary of the method: as §1

Row | SMILES | FRP C20 (Canis familiaris [2]) [µM] | CF C20 (Felis catus) [µM] | also measured
1 | C1=C(c2ccc(-n3ccnc3)cc2)c2nccn2CC1 | 100 | 29 | IC50 [1]: 550 µM
2 | COC(=O)c1nc(O)n2cccc(-c3ccc(-n4ccnc4C)cc3)c12 |  | 30 | 
3 | CS(=O)(=O)Nc1ccc(-c2cccn3ccnc23)cc1 | 50 | 10 | IC50 [1]: > 1000 µM
4 | Cc1ncc2c(-c3ccccc3)cccn12 |  |  | CF C20 (Mustela putorius furo [3]): -20 µM
5 | c1cc(-c2ccc(-n3ccnc3)cc2)c2nccn2c1 |  | 30 | IC50 [1]: 220 µM
6 | Cc1ncc2n1CCCC2c1ccc(NS(C)(=O)=O)cc1 (configuration not stated) | 80 |  | CF C20 (Mustela putorius furo [3]): 0.8 µM
7 | Cc1ncc2n1CCC=C2c1ccc(NS(C)(=O)=O)cc1 | 10 | 2 | 
8 | Cc1ncc2n1CCC=C2c1ccc(O)cc1 | 100 | 30 | 
9 | Cc1ccc(-c2cccn3c(O)ncc23)cc1 |  | 6 | 
10 | Nc1ccc(-c2cccn3ccnc23)cc1 |  | 15 | 
11 | CCOc1ccc(-c2cccn3c(C)ncc23)cc1 |  | -100 | 
12 | Cc1nccn1-c1ccc(-c2cccn3c(C)ncc23)cc1 | 80 | 13 | IC50 [1]: 65 µM
13 | C1=C(c2ccccc2)c2nccn2CC1 |  | -15 | 
14 | CC(=O)Nc1ccc(C2=CCCn3c2cnc3C)cc1 | 40 | 10 | 
15 | COC(=O)c1nc(O)n2cccc(-c3ccc(C)cc3)c12 |  | -40 | 
16 | CCCCNC(=O)NC1CCN(c2ncnc3cc(OC)c(OC)cc23)CC1 [BUQUINERAN] |  |  | CF C20 (Mustela putorius furo [3]): 7 µM
17 | c1ccc(-c2cccn3ccnc23)cc1 | 10 | 1 | 
18 | CSc1ccc(C(=O)c2[nH]c(=O)[nH]c2C)cc1 [ENOXIMONE] |  | 3 | 
19 | Oc1ccc(-c2cccn3ccnc23)cc1 | -18 | 15 | 
20 | Cc1ncc2n1CCC=C2c1ccc(-n2ccnc2)cc1 | 14 | 9 | 
21 | CCOc1ccc(C2=CCCn3c2cnc3C)cc1 | 30 | 20 | 
22 | CCOC(=O)c1nc(O)n2cccc(-c3ccccc3)c12 |  |  | CF C20 (Mustela putorius furo [4]): -10 µM
23 | CCc1nccn1-c1ccc(C2=CCCn3c2cnc3CC)cc1 | 9 | 0.8 | 
24 | Nc1ccc(C2=CCCn3ccnc32)cc1 |  | -5 | 
25 | Cc1nccn1-c1ccc(C2=CCCn3c2cnc3C)cc1 | 5 | 5 | IC50 [1]: 150 µM
26 | Cc1ncc2n1CCC=C2c1ccccc1 |  | 10 | 
27 | Cc1nccn1-c1ccc(-c2cccn3c(C)nc(Br)c23)cc1 |  | 1 | FRP C20 (Canis familiaris [5]): 17 µM; IC50 [1]: 30 µM
